Screening data deposited in PubChem BioAssay by several laboratories.
HMGR II inh: E. faecalis class II HMG-CoA reductase inhibition | purified E. faecalis HMGR, NADPH absorbance 340 nm kinetic | AID 1066 | inhibition, % at 10 µM | actives 0.41% (n = 190,000);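 active = inhibition above a set limit, the median over all tested compounds plus 3 SD, cut at about 9.5% in these data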;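 note: enzyme runs in reverse so mevalonate oxidation gives rising NADPH absorbance; 0% = complete reaction with DMSO and 100% = background rate lacking mevalonate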
ABCB1 inh: inhibitors of human ABCB1 transporter, ABCG2 counter-screen; P08183; CCRF-Adr cells, JC-1 efflux, flow cytometry; inhibition, % at 6.6 µM; actives 0.067% (n = 190,000); in the data active = inhibition above about 40%;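 note: 0% = vehicle and 100% = reference inhibitor; higher value means more JC-1 retained so stronger ABCB1 efflux block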
Diaphorase inh: diaphorase inhibition or chemical oxidation counter-screen; AID 1217; inhibition, % at 20 µM; actives 0.69% (n = 190,000); diaphorase resazurin-to-resorufin fluorescence, NADH, 16 min; bacterial (C. kluyveri) enzyme, not human;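 active = primary screen inhibition at 20 µM above a set limit, cut at about 50% in these data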;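 note: plate controls were DMSO with full reaction for no effect and wells lacking NADH for full effect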
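controls = No-NADH positive control and DMSO neutral control | system = Clostridium kluyveri diaphorase enzyme | timing = reaction incubation of 16 min at room temperature | signal = resorufin fluorescence 544/590 nm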
ABCG2 block: human ABCG2 inhibition, ABCB1 as counter-screen | Q9UNQ0 | inhibition, % at 6.6 µM | AID 1325 | IgMXP3 cells, JC-1 efflux, flow cytometry | actives 0.1% (n = 190,000);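 active = inhibition above 80%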;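 note: 0% = DMSO and 100% = nicardipine control wells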
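System: two drug-resistant human cell lines, ABCG2 and ABCB1; controls: nicardipine high and DMSO low controls; times: 10 min exposure at 25 °C with rotation, no wash; detection: flow cytometry of retained JC-1 fluorescence; read-out basis: percent efflux inhibition, scaled nicardipine 100% to DMSO 0%; doses: one concentration, 6.6 µM final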
Diaph act CS: counter-screen for diaphorase-based assays: diaphorase activators and chemical reducers; Diaphorase/resazurin coupled assay, resorufin fluorescence, 16 min; active compounds read high; 1 = vehicle wells, 0 = NADH-free wells; activation factor at 20 µM; actives 0.005% (n = 190,000);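 active = diaphorase activity raised at least twofold by the compound at 20 µM; inactive = activation factor below 2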
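Material: purified diaphorase enzyme from Clostridium kluyveri; Also added: 0.114 mM NADH and 0.1 mM resazurin, final amounts; Doses: single compound dose of 20 µM, 1% DMSO final; Times: 16 min enzyme reaction, ambient temperature; Detection: resorufin fluorescence, excitation 544 nm, emission 590 nm; Measure: increased resorufin signal from activators or reducing compounds.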
p47phox inh: p47phox (human) inhibition; AID 1274; p47phox/p22phox peptide binding, fluorescence polarization, 2 h; P14598; actives 0.53% (n = 220,000); inhibition, % at 24.7 µM;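 active = inhibition above about 30%, limit read from the data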;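 note: 0% = p47phox with labelled peptide and 100% = labelled peptide alone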
Target sequence (P14598 whole entry, looked up): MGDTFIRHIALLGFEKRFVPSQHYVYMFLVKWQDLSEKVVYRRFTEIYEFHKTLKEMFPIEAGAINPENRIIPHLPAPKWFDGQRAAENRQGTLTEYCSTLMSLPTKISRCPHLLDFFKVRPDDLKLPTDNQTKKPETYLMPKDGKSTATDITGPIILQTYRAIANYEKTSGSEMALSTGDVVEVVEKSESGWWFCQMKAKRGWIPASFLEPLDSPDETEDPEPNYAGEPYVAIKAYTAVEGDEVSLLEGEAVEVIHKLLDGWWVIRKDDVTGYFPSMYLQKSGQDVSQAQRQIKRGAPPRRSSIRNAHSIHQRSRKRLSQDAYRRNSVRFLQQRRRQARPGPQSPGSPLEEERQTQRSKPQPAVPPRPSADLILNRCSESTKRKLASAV
The depositor's hits bear a star; · = not tested or not shown. Rows were chosen to be rich in hits. Some 1.6% of all compounds tested hit in one or more screens of this group.

SMILES	HMGR II inh	ABCB1 inh	Diaphorase inh	ABCG2 block	Diaph act CS	p47phox inh
CCN1C(=O)C2C(c3ccc(O)c(OC)c3)NC(C)(C(=O)OC)C2C1=O (stereo unspecified)	-3.7	0.0	7.8	-0.4	0.9	38.4*
Cc1cc(C)c(NC(=O)CN2C(=O)NC(CCc3ccccc3)C2=O)c(C)c1 (stereo unspecified)	1.8	0.2	2.4	-1.4	1	-2.0
CN1C[C@@H]2C[C@@H](c3ccc(C#CC(C)(C)O)s3)N3CCC[C@@]23C1=O	-3.5	-0.1	31.7	0.4	0.7	-5.2
CO/N=C/c1ccc(N2CCOCC2)c([N+](=O)[O-])c1	-0.6	0.8	1.7	3.3	1	3.5
O=C(N/N=C/c1ccc([N+](=O)[O-])o1)c1cc2ccccc2o1	·	·	·	·	·	-24.1
COC(=O)c1ccccc1NC(=O)CSc1nnc(CNS(=O)(=O)c2ccc(C)cc2)n1C	13.7*	0.8	-7.1	7.1	1.1	-12.5
COc1cc(/C=C2/C(C)=C(C#N)c3nc(N)c(C#N)c(C)c32)ccc1OCC(=O)O	-6.0	-0.2	47.3	-0.5	0.5	-3.9
CCC(=C(c1ccc(OC)cc1)c1ccc(OC)cc1)c1cn(CC(O)CN2CCN(C)CC2)c2ccccc12 (stereo unspecified)	2.1	3.3	-34.9	3.5	1.3	77.7*
COc1ccc2c(c1)c(C(=O)CN1CCC3(CC1)OCCO3)c(C)n2C	-1.0	0.4	15.3	1.9	0.8	-6.2
O=C(CNC(=S)N(Cc1ccccc1F)C1CCCCC1)NCCCN1CCOCC1	12.6*	0.2	3.0	0.1	1	-2.9
COc1cc(CC(=O)OCC(=O)Nc2ccc(Cl)c(S(=O)(=O)N(C)C)c2)cc(OC)c1OC	·	·	·	·	·	33.6*
Nc1c(C(=O)Nc2ccccc2)sc2nc3c(c(-c4ccco4)c12)CCC3	0.5	-0.4	69.1*	-6.2	0.3	-3.4
Cc1cc(C)n2nc(C(=O)NNC(=O)c3ccc(Cl)cc3)nc2n1	·	·	·	·	·	36.1*
S=c1nc(SCc2ccccc2)[nH]c2ccccc12	-2.7	-1.3	86.9*	-3.2	0.1	-0.5
CCn1c(SCC(=O)c2ccc(O)c(O)c2)nnc1-c1ccccc1	0.8	0.0	34.6	10.0	0.7	-5.8
O=[N+]([O-])c1ccc(N2CCCC2)cc1NCc1ccccc1	-0.5	1.1	17.8	28.4	0.8	-8.8
CC1=C(C(=O)OCc2ccccc2)C(/C=C/c2ccccc2)NC(=S)N1 (stereo unspecified)	10.0*	0.9	17.4	7.3	0.8	-19.9
CC(=C/c1ccco1)/C=N/NC(=O)c1ccncc1	·	·	·	·	·	-2.8
C#CCOCCOCCOCCNc1nc(N2CCN(C(=O)C(Cc3ccc(O)cc3)n3cc(C(N)C(C)CC)nn3)CC2)nc(N2CCN(C(=O)C(Cc3ccc(O)cc3)n3cc(C(N)C(C)CC)nn3)CC2)n1 (stereo unspecified)	0.9	-0.1	-5.6	-0.2	1.1	·
Cc1ccc(CNC(=O)c2cc3c(=O)n4ccccc4nc3n(Cc3ccco3)c2=N)cc1	·	·	90.3*	·	0.1	·
Cc1cccc(-n2c(=S)[nH]c3c(oc4ccccc43)c2=O)c1	-7.9	-0.2	64.4*	-0.2	0.4	-8.2
O=C1CN(C(=O)COc2ncnc3ccccc23)c2ccccc2N1	-1.8	0.9	6.3	5.0	0.9	-4.6
O=c1/c(=C\c2cc([N+](=O)[O-])cc([N+](=O)[O-])c2O)sc2nc3ccccc3n12	9.4	3.4	50.1*	2.1	0.5	-76.2
O=C(N/N=C/c1c(O)n(-c2ccc(Cl)cn2)c(=O)c2ccccc12)C1CC1	-10.4	-0.1	33.2	0.7	0.7	-27.0
CCN1CCc2c(sc(NC(=O)Nc3ccc(Cl)c(Cl)c3)c2C(N)=O)C1	1.5	39.4	15.6	136.1*	0.8	-40.8
SMILES	HMGR II inh	ABCB1 inh	Diaphorase inh	ABCG2 block	Diaph act CS	p47phox inh
CCCC1=NN2C(=N)/C(=C\c3ccc(SCc4ccco4)o3)C(=O)N=C2S1	-1.7	-1.5	51.4*	-8.8	0.5	-176.9
CCC(Sc1nc(=O)cc(N)n1-c1ccccc1)C(=O)Nc1cc(C)on1 (stereo unspecified)	-0.3	0.6	14.6	2.2	0.9	1.9
O=C(c1cc(Cl)c(=O)n(Cc2ccccc2)c1)N1CCOCC1	3.8	0.2	4.4	0.0	1	-8.8
CCOC(=O)C1=C(C)C(c2ccc(OC)cc2OC)NC(=O)N1 (stereo unspecified)	-0.6	1.2	7.3	89.7*	0.9	-5.0
COc1cc2nc(SCC(N)=O)n(CCC3=CCCCC3)c(=O)c2cc1OC	-3.5	1.4	8.0	4.4	0.9	5.2
COCCn1c(SCC#N)nnc1-c1ccc(OC)cc1	12.8*	1.2	5.7	4.8	0.9	3.9
O=C(O)c1ccc(/C=N/NC(=S)NCCN2CCOCC2)cc1	-2.6	1.3	-12.8	3.0	1.1	1.6
CC(=O)NC1C(=O)N=C(SCC(=O)Nc2sc3c(c2C#N)CCCCCC3)NC1=O (stereo unspecified)	9.8*	-0.5	20.9	-1.0	0.8	-14.2
CCC1CCCCN1c1nc2c(C=O)c(C)nn2c2ccccc12 (stereo unspecified)	-2.2	11.8	67.6*	35.1	0.3	-24.3
Cc1nn(C)c(Oc2cccc(Cl)c2)c1C(=O)O	-4.2	0.2	17.9	0.6	0.8	7.9
CCOC(=O)c1c(N)sc(C(N)=O)c1C	-1.5	0.2	4.7	1.4	1	-9.9
CC(=O)c1c(N)[nH]c(-c2ccccc2)nc1=S	1.6	0.0	50.4*	12.6	0.5	-7.4
CC(=O)Nc1cccc(C(=O)O)n1	-3.4	-0.2	17.0	-1.4	0.8	-2.1
O=C(Oc1c(CN2CCOCC2)cc(Cl)c2cccnc12)c1ccccc1F	-4.2	1.6	50.5*	4.7	0.5	16.9
